Experimental data collected from several papers.
Lines come from different studies, so protocols differ.
Target: Serine/threonine-protein kinase 38-like (STK38L, Homo sapiens, UniProt Q9Y2H1)

The remaining binding of `COc1cccc(CNC(=O)c2nc3scc(COCc4ccc(C(=O)O)cc4)c3c(=O)[nH]2)c1` is reported as 87.7% (cell-free assay; competition with immobilised ligand; 1 µM).
`N[C@@H]1CCN(c2nccc(-c3cnn4ncccc34)n2)C1` gave a remaining binding of 100% (binding; 1 µM).
With `CC1=C(C#N)[C@@H](c2ccc3[nH]nc(C)c3c2)C(C#N)=C(c2ccc(Cl)cc2)N1` the remaining binding was 100% (binding; competition with immobilised ligand; 1 µM).
The remaining binding of `O=C(Nc1c[nH]nc1C(=O)NC1CCNCC1)c1cc(F)cc(F)c1` is reported as 93% (binding; competition with immobilised ligand; 1 µM).
The remaining binding of `FC(F)(F)Oc1cccc(-c2cnc3ccc(-c4ccncc4)nn23)c1` is reported as 89% (cell-free assay; competition with immobilised ligand; 5 µM).
For `Cc1cnc(Nc2ccc(C(=O)N3CCC(N4CCCC4)CC3)cc2)nc1-c1cc2ccccc2s1`, the remaining binding was 100% (binding; competition with immobilised ligand; 1 µM).
`COc1ccc2cc(OCC3(C(=O)O)CN(C(=O)c4ccc(F)cc4)C3)ccc2c1` gave a remaining binding of 86% (binding; competition with immobilised ligand; 1 µM).
With `CN(C)c1nccc(-c2cnc3ncccn23)n1` the remaining binding was 100% (binding; 1 µM).
The remaining binding of `Nc1ncc2c(n1)-c1c([nH]c3ccc(C#CC4CC4)cc13)CCCC2` is reported as 100% (binding; competition with immobilised ligand; 1 µM).
With `C[C@H]1CCN(c2nccc(-c3cnn4ncccc34)n2)C1` the remaining binding was 83% (binding; 1 µM).
`Cc1nccc(COC(=O)N2C[C@@H]3[C@@H](CNC(=O)c4ccc5[nH]nnc5c4)[C@@H]3C2)n1` gave a remaining binding of 70% (cell-free assay; competition with immobilised ligand; 1 µM).
`CC1CCCN1c1nccc(-c2cnn3ncccc23)n1` (stereo not shown) has a remaining binding of 100% (binding; 1 µM).
With `COc1cnc(Nc2cccc(S(N)(=O)=O)c2)nc1N1CCN(c2ccccc2)CC1` the remaining binding was 96% (binding; competition with immobilised ligand; 1 µM).
With `O=C(c1ccc(Nc2ncc(Cl)c(-c3cc4ccccc4s3)n2)cc1)N1CCC(N2CCCC2)CC1` the remaining binding was 74% (binding; competition with immobilised ligand; 1 µM).
For `Cc1cc(C)c(-n2ccn3nc(-c4cccnc4)cc23)cc1NC(=O)c1cc(C#N)cc(S(F)(F)(F)(F)F)c1`, the remaining binding was 98.9% (binding; competition with immobilised ligand; 0.1 µM).
The remaining binding of `C[C@@H](c1ccc(-n2cnc3c(N)ncnc32)cc1)N1CCc2nn(C)c(Cc3ccccc3)c2C1=O` is reported as 80% (binding; competition with immobilised ligand; 0.1 µM).
`Cc1cnn2ncc(-c3ccnc(N(C)C)n3)c2c1` gave a remaining binding of 100% (binding; 1 µM).
For `Cc1cc(NC(=O)c2cccc(S(F)(F)(F)(F)F)c2)cc(-n2ccn3nc(-c4cccnc4)cc23)c1`, the remaining binding was 100% (cell-free assay; competition with immobilised ligand; 1 µM).
`CN(C)c1nccc(-c2cnn3ncccc23)n1` gave a remaining binding of 85% (binding; 1 µM).
`CN(C)C(=O)Cn1cc(-c2nc(C3(c4ccc(-c5cnc(N)nc5)cc4)CC3)no2)cn1` has a remaining binding of 81% (cell-free assay; competition with immobilised ligand; 1 µM).
`O=C(c1ccc(Nc2nccc(-c3cc4ccccc4s3)n2)cc1)N1CCC(N2CCCC2)CC1` has a remaining binding of 94% (binding; competition with immobilised ligand; 1 µM).
`COc1ccnn2ncc(-c3ccnc(N(C)C)n3)c12` has a remaining binding of 96% (binding; 1 µM).
